In ChEMBL document CHEMBL4689842, “EUbOPEN Chemogenomics Library wave 1” (2021):

Tested on: U2OS
Assay: Multiplex assay against U2OS
Format: toxicity, cell-based
Details: human
Procedure, shortened: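 Phenotypes for tubulin, mitochondrial mass and membrane permeability are expressed as per cents of healthy-nucleus cells. Cells were stained live at seeding with Hoechst33342, BioTracker Green Microtubule Cytoskeleton Dye, MitoTracker Red and Annexin V Alexa Fluor 680, then imaged after compound addition on a CQ1 microscope at 37°C and 5% CO2. Machine-learning gating in CellPathfinder separated Hoechst high-intensity objects from normal cells, divided normal cells by nuclear state (healthy, pyknosed, fragmented) and divided pyknosed cells into mitotic or apoptotic.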

[1] = 12 h, 1 µM, compound concentration 1 uM, replicate 1
[2] = 12 h, 1 µM, compound concentration 1 uM, replicate 2
[3] = 12 h, 10 µM, compound concentration 10 uM, replicate 1
[4] = 12 h, 10 µM, compound concentration 10 uM, replicate 2
[5] = 24 h, 1 µM, compound concentration 1 uM, replicate 1
[6] = 24 h, 1 µM, compound concentration 1 uM, replicate 2
[7] = 24 h, 10 µM, compound concentration 10 uM, replicate 1
[8] = 24 h, 10 µM, compound concentration 10 uM, replicate 2

Cn1nc(C(F)(F)F)cc1-c1cnc(N2CCc3cc(S(=O)(=O)Nc4c(F)cc(Cl)cc4F)cc(N4CCCC4=O)c32)nc1 [TP-020]
Population Apoptotic (%) [1]: 27% | Population Fragmented Nuclei (%) [1]: 4% | Population Healthy Nuclei (%) [1]: 88% | Population Hoechst High Intensity Objects (%) [1]: 4% | Population Membrane Permeable-Phenotype (%) [1]: 17% | Population Mitochondria Different-Phenotype (%) [1]: 18% | Population Mitotic Cells (%) [1]: 72% | Population Normal (%) [1]: 95% | Population Pyknosed Nuclei (%) [1]: 6% | Population Tubulin-Different-Phenotype (%) [1]: 10% | Total Cell Count [1]: 139 | Population Apoptotic (%) [2]: 0% | Population Fragmented Nuclei (%) [2]: 14% | Population Healthy Nuclei (%) [2]: 79% | Population Hoechst High Intensity Objects (%) [2]: 15% | Population Membrane Permeable-Phenotype (%) [2]: 15% | Population Mitochondria Different-Phenotype (%) [2]: 15% | Population Mitotic Cells (%) [2]: 100% | Population Normal (%) [2]: 84% | Population Pyknosed Nuclei (%) [2]: 5% | Population Tubulin-Different-Phenotype (%) [2]: 15% | Total Cell Count [2]: 134 | Population Apoptotic (%) [3]: 50% | Population Fragmented Nuclei (%) [3]: 3% | Population Healthy Nuclei (%) [3]: 93% | Population Hoechst High Intensity Objects (%) [3]: 4% | Population Membrane Permeable-Phenotype (%) [3]: 11% | Population Mitochondria Different-Phenotype (%) [3]: 23% | Population Mitotic Cells (%) [3]: 50% | Population Normal (%) [3]: 95% | Population Pyknosed Nuclei (%) [3]: 3% | Population Tubulin-Different-Phenotype (%) [3]: 22% | Total Cell Count [3]: 196 | Population Apoptotic (%) [4]: 16% | Population Fragmented Nuclei (%) [4]: 8% | Population Healthy Nuclei (%) [4]: 81% | Population Hoechst High Intensity Objects (%) [4]: 5% | Population Membrane Permeable-Phenotype (%) [4]: 10% | Population Mitochondria Different-Phenotype (%) [4]: 31% | Population Mitotic Cells (%) [4]: 83% | Population Normal (%) [4]: 94% | Population Pyknosed Nuclei (%) [4]: 9% | Population Tubulin-Different-Phenotype (%) [4]: 26% | Total Cell Count [4]: 133 | Population Apoptotic (%) [5]: 20% | Population Fragmented Nuclei (%) [5]: 2% | Population Healthy Nuclei (%) [5]: 90% | Population Hoechst High Intensity Objects (%) [5]: 2% | Population Membrane Permeable-Phenotype (%) [5]: 12% | Population Mitochondria Different-Phenotype (%) [5]: 10% | Population Mitotic Cells (%) [5]: 80% | Population Normal (%) [5]: 97% | Population Pyknosed Nuclei (%) [5]: 7% | Population Tubulin-Different-Phenotype (%) [5]: 16% | Total Cell Count [5]: 196 | Population Apoptotic (%) [6]: 42% | Population Fragmented Nuclei (%) [6]: 12% | Population Healthy Nuclei (%) [6]: 81% | Population Hoechst High Intensity Objects (%) [6]: 5% | Population Membrane Permeable-Phenotype (%) [6]: 13% | Population Mitochondria Different-Phenotype (%) [6]: 23% | Population Mitotic Cells (%) [6]: 57% | Population Normal (%) [6]: 94% | Population Pyknosed Nuclei (%) [6]: 5% | Population Tubulin-Different-Phenotype (%) [6]: 11% | Total Cell Count [6]: 163 | Population Apoptotic (%) [7]: 9% | Population Fragmented Nuclei (%) [7]: 3% | Population Healthy Nuclei (%) [7]: 91% | Population Hoechst High Intensity Objects (%) [7]: 1% | Population Membrane Permeable-Phenotype (%) [7]: 6% | Population Mitochondria Different-Phenotype (%) [7]: 19% | Population Mitotic Cells (%) [7]: 90% | Population Normal (%) [7]: 98% | Population Tubulin-Different-Phenotype (%) [7]: 29% | Total Cell Count [7]: 268 | Population Apoptotic (%) [8]: 50% | Population Fragmented Nuclei (%) [8]: 6% | Population Healthy Nuclei (%) [8]: 88% | Population Hoechst High Intensity Objects (%) [8]: 7% | Population Membrane Permeable-Phenotype (%) [8]: 9% | Population Mitochondria Different-Phenotype (%) [8]: 45% | Population Mitotic Cells (%) [8]: 50% | Population Normal (%) [8]: 92% | Population Pyknosed Nuclei (%) [8]: 5% | Population Tubulin-Different-Phenotype (%) [8]: 25% | Total Cell Count [8]: 175
